Only some compounds are listed: those with a hit (about 3.6% of all), similar ones and a draw of the others.
PAFAH2 FP inh – inhibitors of human PAFAH2; inhibition, % at 3.39 µM; recombinant PAFAH2, FP-rhodamine activity probe, fluorescence polarization; 0.99% of 340,000 active; AID 492956; Q99487;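 active = inhibition above the mean over all tested compounds plus 3 SD, cut at about 30% in these data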;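 note: inhibitors block probe labeling of enzyme so polarization drops; 0% = enzyme with DMSO and 100% = wells lacking PAFAH2 protein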
IMP-1 inh – inhibitors of Pseudomonas aeruginosa IMP-1 metallo-beta-lactamase. inhibition, % at 5.6 µM. purified IMP-1, nitrocefin hydrolysis, epi-absorbance fluorescence. 0.45% of 290,000 active. AID 1556;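 active = inhibition above the mean plus 3 SD of all compounds in the same screening run, cut at about 4.5% in these data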;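 note: 0% = IMP-1 with DMSO and 100% = DMSO wells lacking enzyme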
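System: Purified recombinant IMP-1 metallo-beta-lactamase enzyme | Measured by: Fluorescence quenching readout, ex 480/em 530 nm | Replication: Singlicate | Incubation: 15 min preincubation plus 25 min reaction at 25 °C | Evaluation: Percent inhibition from optical density relative to buffer-blank wells | Benchmarks: DMSO with and without IMP-1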
PAFAH1B3 inh – PAFAH1B3 (human) inhibition. recombinant PAFAH1B3, FP-rhodamine probe, fluorescence polarization. inhibition, % at 3.39 µM. 0.28% of 340,000 active. AID 492972;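 active = inhibition above the screen-wide average of all tested compounds plus 3 SD, cut at about 25% in these data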;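 note: 0% = enzyme with DMSO only and 100% = wells lacking PAFAH1B3 protein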
Target sequence (Q15102 whole entry, looked up): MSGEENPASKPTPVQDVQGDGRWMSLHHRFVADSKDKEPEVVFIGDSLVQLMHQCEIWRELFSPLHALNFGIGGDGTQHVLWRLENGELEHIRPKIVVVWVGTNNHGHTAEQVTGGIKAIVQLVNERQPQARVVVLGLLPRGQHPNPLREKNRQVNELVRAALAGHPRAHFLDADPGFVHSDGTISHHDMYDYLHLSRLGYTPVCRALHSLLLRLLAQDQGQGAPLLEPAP
pPAFAH FP inh – inhibitors of human plasma PAF acetylhydrolase (pPAFAH); recombinant pPAFAH, FP-rhodamine probe fluorescence polarization; AID 463082; inhibition, % at 3.39 µM; 1.5% of 330,000 active; Q13093;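 active = inhibition above the mean inhibition across the screen plus 3 SD, cut at about 25% in these data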;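 note: inhibitors block binding of the rhodamine activity-based probe so polarization drops; 0% = enzyme with DMSO and 100% = wells lacking pPAFAH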
PAFAH1B2 FP inh – PAFAH1B2 (human) inhibition; recombinant PAFAH1B2, FP-rhodamine activity probe, fluorescence polarization; inhibition, % at 3.39 µM; 1.2% of 340,000 active;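 active = inhibition above the mean of all tested compounds plus 3 SD, cut at about 24% in these data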;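 note: 0% = enzyme with DMSO and 100% = wells lacking PAFAH1B2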
Target sequence (P68402 whole entry, looked up): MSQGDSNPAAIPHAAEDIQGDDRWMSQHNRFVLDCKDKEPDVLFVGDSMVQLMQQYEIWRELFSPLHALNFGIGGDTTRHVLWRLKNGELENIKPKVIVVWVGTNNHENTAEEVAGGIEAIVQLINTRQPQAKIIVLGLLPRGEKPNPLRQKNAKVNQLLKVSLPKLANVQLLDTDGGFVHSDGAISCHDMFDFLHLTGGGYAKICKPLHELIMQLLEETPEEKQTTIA
VIM-2 inhibitor – blocks Pseudomonas aeruginosa VIM-2 metallo-beta-lactamase | purified VIM-2, nitrocefin hydrolysis, epi-absorbance fluorescence | inhibition, % at 5.6 µM | 0.89% of 290,000 active | AID 1527;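 active = inhibition above the mean of all tested compounds plus 3 SD, cutoff set per screening run, cut at about 7.5% in these data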;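 note: red hydrolysis product quenches plate fluorescence so inhibitors raise well fluorescence; 0% = enzyme with DMSO and 100% = DMSO without enzyme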
The depositor's hits bear a star; x = not tested or not shown.

SMILES	PAFAH2 FP inh	IMP-1 inh	PAFAH1B3 inh	pPAFAH FP inh	PAFAH1B2 FP inh	VIM-2 inhibitor
CN=C(C[N+](=O)[O-])NCCSCc1ccc(CN(C)C)o1	-3	x	3	-2	-1	x
Cc1cc(N2CCN(c3ccccn3)CC2)n2c(nc3ccccc32)c1C#N	8	-3	3	x	-5	1
O=C(NCc1ccccc1)C12CC3CC(CC(Br)(C3)C1)C2	-10	-2	13	6	35*	-1
CC(=O)NNC(=O)CCn1nnc2ccccc21	-2	-3	6	7	-1	-4
CCn1c(CSc2n[nH]c(N)n2)nc2cc(C(=O)O)ccc21	52*	-5	36*	25*	38*	1
CCOC(=O)c1cc2occc2n1Cc1c(F)cccc1Cl	-3	-1	7	13	4	-3
Nc1[nH]nc2ncc3cc4ccccc4nc3c12	1	-1	1	30*	1	0
Cc1ccc2c(CN3CCN(Cc4ccccc4)CC3)cc(=O)oc2c1C	3	0	5	5	1	9.9*
CCOc1ccc(NCc2cccn2-c2nnc(N3CCC(C(=O)NCCCN4CC(C)CC(C)C4)CC3)s2)cc1 (configuration not stated)	7	-3	12	5	-2	3
O=C(O)C/C(=C\c1ccc2c(c1)OCO2)c1nc2ccccc2s1	-5	-2	-1	5	1	8.0*
Cc1ccc(C(=O)OCC(=O)c2c[nH]c3ccccc23)cc1S(=O)(=O)N1CCCCC1	-11	-3	-22	-18	-6	-1
CCn1c2ccc(C)cc2c2nnc(SCCN3CCOCC3)nc21	4	-2	10	-2	3	11*
CC1CCN(S(=O)(=O)c2ccc(NC(=O)Cc3cccs3)cc2)CC1	2	0	-1	13	31*	-3
COC(=O)c1c(NC(=O)c2cccnc2)sc(C(=O)N(C)C)c1C	3	-3	17	3	7	0
COc1ccc(NC(=O)CCCN2C(=O)/C(=C\c3ccco3)SC2=S)cc1	-1	0	6	14	1	-2
Nc1ccc(N=Nc2ccccc2)c2cccnc12	9	-3	13	28*	4	-1
CCCCNC(=O)CS(=O)Cc1nc(-c2cccs2)oc1C (configuration not stated)	5	6.1*	12	2	-3	-1
CC(=O)Nc1ccc(NC(=O)C(C)OC(=O)C(C)SCC(=O)Nc2ccc(F)cc2)cc1 (configuration not stated)	4	x	6	3	-1	x
CCOc1ccc(CNc2ccc(N3CCCC3)cc2)cc1	1	0	6	33*	4	-3
O=C(N/N=C/c1ccc(O)c(Br)c1)c1cc2c(ccc3ccccc32)o1	-6	-2	-4	x	-2	0
C=C1C(=O)OC2C=C(CO)C3OC3C3OC3(C)CC(OC(=O)/C(=C/C)COC(C)=O)C12 (configuration not stated)	11	x	-4	x	5	x
CCOC(=O)COc1c(OC)cc(Cl)cc1C1Nc2ccccc2C(=O)N1c1cccc(C)c1 (configuration not stated)	5	5.6*	-2	0	2	-3
O=C1SC(SCc2ccccc2)=N/C1=C\c1ccco1	20	2	-5	33*	7	-3
Cc1ccc(OCC(=O)Nc2ccc(C)c(F)c2)c([N+](=O)[O-])n1	-1	x	2	x	2	x
O=C(CSc1nnnn1-c1ccccc1)NCC1(N2CCOCC2)CCCCC1	2	x	9	4	6	x
SMILES	PAFAH2 FP inh	IMP-1 inh	PAFAH1B3 inh	pPAFAH FP inh	PAFAH1B2 FP inh	VIM-2 inhibitor
Cc1c(Cl)cccc1NC(=S)NC(=O)c1cncc(Br)c1	15	x	3	7	-6	x
COc1ccc(CCC(=O)Nc2sc(C(=O)N(C)C)c(C)c2C#N)cc1	-3	-1	6	x	4	-4
COc1cccc(C(=O)/C(C#N)=N/Nc2cccc(-c3ccnc(C)n3)c2)c1	4	-3	6	32*	4	-4
O=C(O/N=C1/CCCc2occc21)c1ccc(Cl)cc1Cl	8	-3	2	0	34*	-2
NC(=O)c1ccccc1N/C=C1\CCCCC1=O	-7	-2	2	2	4	1
O=C(NNS(=O)(=O)c1cccc(Cl)c1)c1cc(-c2ccc(F)cc2)nc2ccccc12	-4	-2	-6	2	40*	-4
CCN(CC)c1ccc(NC(=O)COC(=O)CSc2ccc(Br)cc2C)cc1	4	0	0	18	9	2
NC(=S)N/N=C/c1cccc(O)c1O	0	-2	1	32*	7	-3
Nc1c(C2CCCCC2)c(=O)on1C(=O)c1ccccc1	-2	x	10	x	2	x
COc1ccc(-c2cc(C(F)(F)F)c(C#N)c(=O)[nH]2)cc1	-5	-3	-4	-2	2	0
O=C(NNC(=O)C12CC3CC(CC(C3)C1)C2)c1ccccc1O	63*	x	14	5	36*	x
COc1ccccc1NC(=O)c1ccc(NC(=O)c2ccc(=O)[nH]c2)cc1	-1	x	-4	3	-5	x
CCOC(=O)c1c(C)[nH]c(C)c1S(=O)(=O)NCc1cc(C)ccc1C	5	-1	6	3	4	1
COC(=O)c1ccc2c(c1)c(-c1ccccc1)c(-c1ccccc1)n2C	-4	x	0	15	2	x
Cc1ccc(S(=O)(=O)N(CCC#N)C2CCCCC2)c2nsnc12	-14	-4	6	0	13	0
CC(=O)C1=C(O)C(=O)N(Cc2ccccc2)C1c1ccc([N+](=O)[O-])cc1 (configuration not stated)	7	0	2	-3	12	-1
Cc1cc2oc(=O)cc(CN3CCN(Cc4ccccc4)CC3)c2cc1O	-1	-2	5	-2	12	-1
COc1ccc(S(=O)(=O)N2CCCC2CNC(=O)C(=O)Nc2cccc(F)c2)cc1 (configuration not stated)	5	x	3	4	0	x
CS(=O)(=O)N(CC(=O)O)c1cc(C(F)(F)F)ccc1Cl	1	x	-1	5	0	x
O=C(O)CSc1cc(NS(=O)(=O)c2ccc(Cl)cc2)c2ccccc2c1O	36*	2	52*	12	51*	2
Cc1ccccc1NS(=O)(=O)c1nnc(NC(=O)CC(C)C)s1	4	-5	2	6	3	-2
COc1cc(-c2cc(=O)c3c(O)cc(O)cc3o2)ccc1O	x	-3	x	11	x	0
CC(NC(=O)COC(=O)C12CC3CC(CC(Br)(C3)C1)C2)c1ccccc1 (configuration not stated)	13	x	2	3	41*	x
CC(=O)c1sc(NC(=O)CCS(=O)(=O)c2ccc(Cl)cc2)nc1C	-8	x	9	-3	6	x
